Assay results as given in ChEMBL document CHEMBL2346629, “Discovery and characterization of novel allosteric FAK inhibitors” (Eur J Med Chem, 2013).

Legend:
[1] = target: Casein kinase II subunit alpha (Homo sapiens) (UniProt P68400); assay: Inhibition of CK2a (unknown origin) using [gamma-33P]ATP assessed as residual activity at 3 uM
How it was run: (§1)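 Reaction Biology HotSpot radiometric profiling panel of 288 kinases (261 wild-type, 27 mutant). Kinase activity was read out by incorporation of [γ-33P]ATP.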

[2] = target: Phosphorylase b kinase gamma catalytic chain, liver/testis isoform (Homo sapiens) (UniProt P15735); assay: Inhibition of PHKg2 (unknown origin) using [gamma-33P]ATP assessed as residual activity at 3 uM
[3] = system: Tyrosine-protein kinase ABL1 (Homo sapiens), P00519 [T315I]; assay: Inhibition of ABL1 T315I mutant (unknown origin) using [gamma-33P]ATP assessed as residual activity at 3 uM
How it was run: (§2)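 Radiometric profiling across 288 kinases (261 wild-type, 27 mutant), run as an outsourced service. Inhibition read out as [gamma-33P]ATP incorporation into substrate.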

[4] = target: Calcium/calmodulin-dependent protein kinase type 1 (Homo sapiens) (UniProt Q14012); assay: Inhibition of CAMK1a (unknown origin) using [gamma-33P]ATP assessed as residual activity at 3 uM; how it was run: as §2
[5] = target: Leucine-rich repeat serine/threonine-protein kinase 2 (Homo sapiens) (UniProt Q5S007); assay: Inhibition of LRRK2 (unknown origin) using [gamma-33P]ATP assessed as residual activity at 3 uM
Sequence of Leucine-rich repeat serine/threonine-protein kinase 2 (Homo sapiens) (Q5S007 whole entry): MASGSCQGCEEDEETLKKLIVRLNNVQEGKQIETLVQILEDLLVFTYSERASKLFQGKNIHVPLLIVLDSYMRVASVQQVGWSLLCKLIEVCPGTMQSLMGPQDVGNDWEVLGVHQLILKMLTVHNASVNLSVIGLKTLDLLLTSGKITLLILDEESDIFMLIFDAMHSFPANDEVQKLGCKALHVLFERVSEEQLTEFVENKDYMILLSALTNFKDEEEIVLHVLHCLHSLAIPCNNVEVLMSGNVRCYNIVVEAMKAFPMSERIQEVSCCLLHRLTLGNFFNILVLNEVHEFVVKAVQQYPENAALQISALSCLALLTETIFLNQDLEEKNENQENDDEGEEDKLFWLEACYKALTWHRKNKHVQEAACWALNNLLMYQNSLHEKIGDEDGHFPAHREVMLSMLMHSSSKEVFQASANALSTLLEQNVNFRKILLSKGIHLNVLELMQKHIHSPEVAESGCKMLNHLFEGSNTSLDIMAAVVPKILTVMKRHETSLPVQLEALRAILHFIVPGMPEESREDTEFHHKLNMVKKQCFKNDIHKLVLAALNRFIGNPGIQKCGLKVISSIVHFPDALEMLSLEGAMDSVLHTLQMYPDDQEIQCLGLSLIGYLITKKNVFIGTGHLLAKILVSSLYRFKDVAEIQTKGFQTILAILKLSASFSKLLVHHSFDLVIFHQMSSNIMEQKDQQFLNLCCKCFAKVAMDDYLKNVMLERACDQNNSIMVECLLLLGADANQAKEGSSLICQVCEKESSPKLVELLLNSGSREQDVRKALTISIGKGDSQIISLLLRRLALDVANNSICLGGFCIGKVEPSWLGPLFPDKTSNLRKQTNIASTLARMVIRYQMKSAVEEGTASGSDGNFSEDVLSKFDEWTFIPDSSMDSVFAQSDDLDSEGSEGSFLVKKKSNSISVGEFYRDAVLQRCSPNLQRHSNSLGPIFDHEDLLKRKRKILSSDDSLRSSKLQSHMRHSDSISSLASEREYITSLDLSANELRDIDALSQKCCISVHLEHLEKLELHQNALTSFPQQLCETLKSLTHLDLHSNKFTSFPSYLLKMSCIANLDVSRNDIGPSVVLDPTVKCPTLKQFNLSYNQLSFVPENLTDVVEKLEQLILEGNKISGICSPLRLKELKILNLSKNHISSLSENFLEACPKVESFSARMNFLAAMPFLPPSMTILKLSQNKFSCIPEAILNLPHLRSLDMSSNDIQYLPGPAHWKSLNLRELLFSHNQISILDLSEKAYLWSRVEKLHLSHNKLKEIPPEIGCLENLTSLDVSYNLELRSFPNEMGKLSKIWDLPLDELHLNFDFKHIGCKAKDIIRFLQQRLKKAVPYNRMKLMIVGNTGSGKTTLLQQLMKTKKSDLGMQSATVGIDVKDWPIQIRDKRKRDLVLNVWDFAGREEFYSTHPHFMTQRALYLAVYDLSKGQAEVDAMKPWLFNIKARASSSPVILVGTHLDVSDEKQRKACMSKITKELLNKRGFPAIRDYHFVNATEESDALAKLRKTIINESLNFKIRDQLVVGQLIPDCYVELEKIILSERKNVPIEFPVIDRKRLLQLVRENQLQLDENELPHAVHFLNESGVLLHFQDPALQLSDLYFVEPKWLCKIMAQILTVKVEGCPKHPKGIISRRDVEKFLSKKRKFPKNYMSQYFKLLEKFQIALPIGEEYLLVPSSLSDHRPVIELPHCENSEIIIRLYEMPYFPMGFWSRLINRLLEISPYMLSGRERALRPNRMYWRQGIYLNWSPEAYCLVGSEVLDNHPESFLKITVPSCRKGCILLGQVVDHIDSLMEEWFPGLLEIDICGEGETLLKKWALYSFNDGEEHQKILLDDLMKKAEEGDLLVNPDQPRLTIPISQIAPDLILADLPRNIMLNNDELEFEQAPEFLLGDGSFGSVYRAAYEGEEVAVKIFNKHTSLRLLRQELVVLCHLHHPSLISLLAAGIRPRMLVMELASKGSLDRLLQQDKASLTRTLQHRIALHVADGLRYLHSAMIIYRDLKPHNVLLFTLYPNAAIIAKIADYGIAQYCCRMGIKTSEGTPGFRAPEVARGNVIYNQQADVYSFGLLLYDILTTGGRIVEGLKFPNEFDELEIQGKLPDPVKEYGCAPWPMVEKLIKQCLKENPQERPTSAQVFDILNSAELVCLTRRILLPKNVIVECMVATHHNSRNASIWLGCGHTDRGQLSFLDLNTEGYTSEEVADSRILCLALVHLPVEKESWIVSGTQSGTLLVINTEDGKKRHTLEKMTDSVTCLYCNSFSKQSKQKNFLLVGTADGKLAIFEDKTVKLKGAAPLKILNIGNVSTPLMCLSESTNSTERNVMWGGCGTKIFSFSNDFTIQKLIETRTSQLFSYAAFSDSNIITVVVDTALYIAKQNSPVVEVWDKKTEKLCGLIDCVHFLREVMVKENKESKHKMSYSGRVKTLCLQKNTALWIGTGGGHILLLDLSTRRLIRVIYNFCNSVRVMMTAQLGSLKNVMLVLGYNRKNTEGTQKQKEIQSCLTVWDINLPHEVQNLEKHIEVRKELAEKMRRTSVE
How it was run: (§3)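 Radiometric kinase profiling service covering 288 kinases (261 wild-type, 27 mutant). Inhibition was read as incorporation from [γ-³³P]ATP.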

[6] = target: Protein kinase C alpha type (Homo sapiens) (UniProt P17252); assay: Inhibition of PKCa (unknown origin) using [gamma-33P]ATP assessed as residual activity at 3 uM
[7] = target: Serine/threonine-protein kinase SIK2 (Homo sapiens) (UniProt Q9H0K1); assay: Inhibition of SIK2 (unknown origin) using [gamma-33P]ATP assessed as residual activity at 3 uM
[8] = target: Dual specificity tyrosine-phosphorylation-regulated kinase 1B (Homo sapiens) (UniProt Q9Y463); assay: Inhibition of DYRK1B (unknown origin) using [gamma-33P]ATP assessed as residual activity at 3 uM; how it was run: as §1
[9] = target: Serine/threonine-protein kinase BRSK2 (Homo sapiens) (UniProt Q8IWQ3); assay: Inhibition of BRSK2 (unknown origin) using [gamma-33P]ATP assessed as residual activity at 3 uM; how it was run: as §2
Sequence of Serine/threonine-protein kinase BRSK2 (Homo sapiens) (Q8IWQ3 whole entry): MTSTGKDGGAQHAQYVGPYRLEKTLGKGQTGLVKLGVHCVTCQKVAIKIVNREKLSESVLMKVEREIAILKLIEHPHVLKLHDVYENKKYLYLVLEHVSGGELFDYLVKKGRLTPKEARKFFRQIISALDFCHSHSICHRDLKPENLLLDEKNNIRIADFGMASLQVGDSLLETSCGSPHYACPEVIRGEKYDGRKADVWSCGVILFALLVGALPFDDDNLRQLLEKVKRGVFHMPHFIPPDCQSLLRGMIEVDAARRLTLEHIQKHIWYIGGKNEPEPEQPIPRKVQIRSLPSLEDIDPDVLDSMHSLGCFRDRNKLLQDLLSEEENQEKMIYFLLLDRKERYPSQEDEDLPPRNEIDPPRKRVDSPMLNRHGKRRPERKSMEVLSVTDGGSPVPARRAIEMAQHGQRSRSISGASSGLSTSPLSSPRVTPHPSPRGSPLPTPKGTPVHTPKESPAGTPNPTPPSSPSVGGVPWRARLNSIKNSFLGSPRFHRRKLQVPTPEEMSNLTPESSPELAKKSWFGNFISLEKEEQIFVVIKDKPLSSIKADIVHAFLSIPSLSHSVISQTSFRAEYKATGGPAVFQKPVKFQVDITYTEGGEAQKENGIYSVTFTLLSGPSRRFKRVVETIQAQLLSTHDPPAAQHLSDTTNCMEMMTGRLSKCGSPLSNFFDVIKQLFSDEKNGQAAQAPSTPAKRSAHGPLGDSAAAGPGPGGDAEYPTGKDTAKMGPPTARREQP

[10] = target: Ephrin type-A receptor 8 (Homo sapiens) (UniProt P29322); assay: Inhibition of EPHA8 (unknown origin) using [gamma-33P]ATP assessed as residual activity at 3 uM; how it was run: as §1
[11] = target: Casein kinase I isoform gamma-2 (Homo sapiens) (UniProt P78368); assay: Inhibition of CK1g2 (unknown origin) using [gamma-33P]ATP assessed as residual activity at 3 uM; how it was run: as §1
Sequence of Casein kinase I isoform gamma-2 (Homo sapiens) (P78368 whole entry, looked up, canonical isoform): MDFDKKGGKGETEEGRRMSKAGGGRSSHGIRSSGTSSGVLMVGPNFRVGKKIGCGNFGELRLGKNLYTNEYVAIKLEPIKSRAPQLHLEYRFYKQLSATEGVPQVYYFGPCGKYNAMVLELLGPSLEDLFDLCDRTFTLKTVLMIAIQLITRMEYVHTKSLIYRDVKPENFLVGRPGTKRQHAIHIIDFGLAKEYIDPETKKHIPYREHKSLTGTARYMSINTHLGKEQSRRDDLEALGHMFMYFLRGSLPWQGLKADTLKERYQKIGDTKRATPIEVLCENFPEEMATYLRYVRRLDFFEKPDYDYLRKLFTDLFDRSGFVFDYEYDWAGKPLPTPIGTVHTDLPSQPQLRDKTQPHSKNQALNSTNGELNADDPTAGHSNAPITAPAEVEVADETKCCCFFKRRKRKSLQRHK

[12] = target: Tyrosine-protein kinase Lyn (Homo sapiens) (UniProt P07948); assay: Inhibition of LYN-B (unknown origin) using [gamma-33P]ATP assessed as residual activity at 3 uM; how it was run: as §3
[13] = target: PAS domain-containing serine/threonine-protein kinase (Homo sapiens) (UniProt Q96RG2); assay: Inhibition of PASK (unknown origin) using [gamma-33P]ATP assessed as residual activity at 3 uM
[14] = target: Vascular endothelial growth factor receptor 1 (Homo sapiens) (UniProt P17948); assay: Inhibition of FLT1 (unknown origin) using [gamma-33P]ATP assessed as residual activity at 3 uM; how it was run: as §1
[15] = target: Cyclin-dependent kinase 5/CDK5 activator 1 (Homo sapiens) (UniProt Q00535+Q15078); assay: Inhibition of CDK5/p25 (unknown origin) using [gamma-33P]ATP assessed as residual activity at 3 uM; format: protein-complex assay; how it was run: as §2
[16] = target: Serine/threonine-protein kinase WNK3 (Homo sapiens) (UniProt Q9BYP7); assay: Inhibition of WNK3 (unknown origin) using [gamma-33P]ATP assessed as residual activity at 3 uM
[17] = target: Death-associated protein kinase 2 (Homo sapiens) (UniProt Q9UIK4); assay: Inhibition of DAPK2 (unknown origin) using [gamma-33P]ATP assessed as residual activity at 3 uM; how it was run: as §1
[18] = target: Ephrin type-A receptor 5 (Homo sapiens) (UniProt P54756); assay: Inhibition of EPHA5 (unknown origin) using [gamma-33P]ATP assessed as residual activity at 3 uM; how it was run: as §1
[19] = target: Ribosomal protein S6 kinase alpha-4 (Homo sapiens) (UniProt O75676); assay: Inhibition of MSK2 (unknown origin) using [gamma-33P]ATP assessed as residual activity at 3 uM
[20] = target: Casein kinase II subunit alpha' (Homo sapiens) (UniProt P19784); assay: Inhibition of CK2a2 (unknown origin) using [gamma-33P]ATP assessed as residual activity at 3 uM; how it was run: as §1
Sequence of Casein kinase II subunit alpha' (Homo sapiens) (P19784 whole entry, looked up): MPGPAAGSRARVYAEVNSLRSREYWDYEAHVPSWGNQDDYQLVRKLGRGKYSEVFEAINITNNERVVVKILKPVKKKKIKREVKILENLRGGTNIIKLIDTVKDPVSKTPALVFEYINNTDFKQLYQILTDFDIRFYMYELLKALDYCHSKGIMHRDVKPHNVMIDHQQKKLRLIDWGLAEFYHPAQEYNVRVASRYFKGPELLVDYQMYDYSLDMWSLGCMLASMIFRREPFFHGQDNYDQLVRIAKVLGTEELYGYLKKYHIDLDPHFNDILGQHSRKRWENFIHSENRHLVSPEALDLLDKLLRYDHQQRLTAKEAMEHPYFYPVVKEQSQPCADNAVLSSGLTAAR

[21] = target: Calcium/calmodulin-dependent protein kinase type II subunit gamma (Homo sapiens) (UniProt Q13555); assay: Inhibition of CAMK2g (unknown origin) using [gamma-33P]ATP assessed as residual activity at 3 uM; how it was run: as §2
[22] = system: Platelet-derived growth factor receptor alpha (Homo sapiens), P16234 [T674I]; assay: Inhibition of PDGFRa T674I mutant (unknown origin) using [gamma-33P]ATP assessed as residual activity at 3 uM
[23] = target: G protein-coupled receptor kinase 4 (Homo sapiens) (UniProt P32298); assay: Inhibition of GRK4 (unknown origin) using [gamma-33P]ATP assessed as residual activity at 3 uM; how it was run: as §3
[24] = target: Serine/threonine-protein kinase pim-2 (Homo sapiens) (UniProt Q9P1W9); assay: Inhibition of PIM2 (unknown origin) using [gamma-33P]ATP assessed as residual activity at 3 uM
[25] = target: Serine/threonine-protein kinase N2 (Homo sapiens) (UniProt Q16513); assay: Inhibition of PKN2 (unknown origin) using [gamma-33P]ATP assessed as residual activity at 3 uM
[26] = target: Ephrin type-B receptor 3 (Homo sapiens) (UniProt P54753); assay: Inhibition of EPHB3 (unknown origin) using [gamma-33P]ATP assessed as residual activity at 3 uM; how it was run: as §1
[27] = target: Ephrin type-A receptor 3 (Homo sapiens) (UniProt P29320); assay: Inhibition of EPHA3 (unknown origin) using [gamma-33P]ATP assessed as residual activity at 3 uM; how it was run: as §1
Sequence of Ephrin type-A receptor 3 (Homo sapiens) (P29320 whole entry): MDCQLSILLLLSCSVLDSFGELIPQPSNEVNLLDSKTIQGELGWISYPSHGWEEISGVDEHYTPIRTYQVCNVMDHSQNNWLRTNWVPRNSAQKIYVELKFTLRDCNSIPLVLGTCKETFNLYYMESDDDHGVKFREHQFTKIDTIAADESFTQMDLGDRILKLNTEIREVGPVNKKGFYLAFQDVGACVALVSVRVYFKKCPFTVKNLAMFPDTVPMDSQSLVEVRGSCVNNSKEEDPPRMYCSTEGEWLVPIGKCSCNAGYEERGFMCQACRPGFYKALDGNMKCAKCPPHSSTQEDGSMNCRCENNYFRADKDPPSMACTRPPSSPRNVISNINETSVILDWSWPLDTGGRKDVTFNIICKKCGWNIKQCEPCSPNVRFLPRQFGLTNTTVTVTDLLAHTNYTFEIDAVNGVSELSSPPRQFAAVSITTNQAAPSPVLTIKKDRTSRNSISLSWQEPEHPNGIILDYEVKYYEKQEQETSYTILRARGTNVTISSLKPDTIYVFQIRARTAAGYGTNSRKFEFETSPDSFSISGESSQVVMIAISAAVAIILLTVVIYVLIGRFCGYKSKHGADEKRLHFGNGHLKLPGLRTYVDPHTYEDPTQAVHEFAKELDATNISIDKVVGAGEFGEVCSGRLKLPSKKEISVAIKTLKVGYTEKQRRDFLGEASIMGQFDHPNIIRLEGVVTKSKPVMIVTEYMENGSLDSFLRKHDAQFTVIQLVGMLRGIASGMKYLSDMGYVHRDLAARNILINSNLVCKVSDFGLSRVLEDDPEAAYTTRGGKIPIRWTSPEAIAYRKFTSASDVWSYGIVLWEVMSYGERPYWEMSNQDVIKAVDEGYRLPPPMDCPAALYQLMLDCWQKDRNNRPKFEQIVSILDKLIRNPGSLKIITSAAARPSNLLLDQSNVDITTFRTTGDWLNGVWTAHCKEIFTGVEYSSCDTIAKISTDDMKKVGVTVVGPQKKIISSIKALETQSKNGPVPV

[28] = target: Serine/threonine-protein kinase DCLK2 (Homo sapiens) (UniProt Q8N568); assay: Inhibition of DCAMKL2 (unknown origin) using [gamma-33P]ATP assessed as residual activity at 3 uM; how it was run: as §1
[29] = target: Serine/threonine-protein kinase A-Raf (Homo sapiens) (UniProt P10398); assay: Inhibition of ARAF (unknown origin) using [gamma-33P]ATP assessed as residual activity at 3 uM; how it was run: as §2
[30] = system: Tyrosine-protein kinase ABL1 (Homo sapiens), P00519 [H396P]; assay: Inhibition of ABL1 H396P mutant (unknown origin) using [gamma-33P]ATP assessed as residual activity at 3 uM; how it was run: as §2
[31] = target: Ribosomal protein S6 kinase alpha-6 (Homo sapiens) (UniProt Q9UK32); assay: Inhibition of RSK4 (unknown origin) using [gamma-33P]ATP assessed as residual activity at 3 uM

- Activity [1]: 89%
- Activity [2]: 85%
- Activity [3]: 93%
- Activity [4]: 91%
- Activity [5]: 58%
- Activity [6]: 86%
- Activity [7]: 103%
- Activity [8]: 98%
- Activity [9]: 93%
- Activity [10]: 95%
- Activity [11]: 101%
- Activity [12]: 78%
- Activity [13]: 95%
- Activity [14]: 89%
- Activity [15]: 90%
- Activity [16]: 106%
- Activity [18]: 90%
- Activity [19]: 98%
- Activity [20]: 53%
- Activity [21]: 94%
- Activity [22]: 91%
- Activity [23]: 94%
- Activity [24]: 101%
- Activity [25]: 91%
- Activity [26]: 95%
- Activity [27]: 97%
- Activity [28]: 101%
- Activity [29]: 100%
- Activity [30]: 71%
- Activity [31]: 101%
Structure (SMILES): CCc1ccc(-c2ccc3c(c2)-c2[nH]ncc2S(=O)(=O)N3C)cc1
- Activity [17]: 102%
